“Also recorded” adds a separate entry of the source.
What was measured:
MCF-7 cell line = assay: MTT cytotoxicity assay, MCF-7 cell line; type: cell-based; settings: for cytotoxic effect on MCF-7 cell line (in words): MTT assay; for improvement of cytotoxicity by hybridization, compared with VIIa and VIIb: MCF-7, fused pyrazole hybrids versus benzoxazinones VIIa and VIIb
Procedure, shortened: (§1)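 Cells grown in RPMI-1640 with 10% FBS and 1% penicillin/streptomycin, seeded at 5-7 × 10^4 per well, 37 °C, 5% CO2. Test compound at final 1, 4, 6, 8, 10, 40, 60, 80 and 100 μM for 48 h. MTT (5 mg/mL in PBS) added for 3 h, formazan dissolved in DMSO, absorbance read at 570 nm. Doxorubicin (20 μM) was the positive control, untreated cells set 100% viability, and medium was the blank. Triplicate, repeated on three days.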

HUVEC cell line = assay: MTT cytotoxicity assay, HUVEC normal cell line; type: cell-based; settings: Homo sapiens, 48 h, read-out: IC50 HUVEC
Procedure, shortened: as §1

Row | SMILES | cytotoxic effect on MCF-7 cell line (in words) (MCF-7 cell line) | IC50 (HUVEC cell line) | improvement of cytotoxicity by hybridization, compared with VIIa and VIIb (MCF-7 cell line)
1 | O=C1OC(c2ccccc2)=N/C1=C\c1ccc(Cl)cc1 [Va, (Z)-4-(4-chlorobenzylidene)-2-phenyloxazol-5(4H)-one] | no remarkable cytotoxic effect; also recorded: no inhibitory activity | 96.4 ± 2.22 µM | 
2 | O=C1OC(c2ccccc2)=N/C1=C\c1ccc([N+](=O)[O-])cc1 [Vb, (Z)-4-(4-nitrobenzylidene)-2-phenyloxazol-5(4H)-one] | no remarkable cytotoxic effect; also recorded: no inhibitory activity | 93.3 ± 4.11 µM | 
3 | Cc1nc2ccccc2c(=O)n1N1C(=O)/C(=C/c2ccc(Cl)cc2)N=C1c1ccccc1 [XIIIa, (Z)-3-(4-(4-chlorobenzylidene)-5-oxo-2-phenyl-4,5-dihydro-1H-imidazol-1-yl)-2-methylquinazolin-4(3H)-one] |  | 94.41 ± 0.89 µM | 
4 | O=C(N/C(=C/c1ccc(Cl)cc1)c1nc2ccccc2c2cc(=O)[nH]n12)c1ccccc1 [IXa, (E)-N-(2-(4-chlorophenyl)-1-(2-oxo-2,3-dihydropyrazolo[1,5-c]quinazolin-5-yl)vinyl)benzamide] |  | 79 ± 3.71 µM | 3-4 times
5 | COc1cccc2c1C(=O)c1c(O)c3c(c(O)c1C2=O)C[C@@](O)(C(=O)CO)C[C@@H]3O[C@H]1C[C@H](N)[C@H](O)[C@H](C)O1 [Doxorubicin, reference compound] |  | 21.17 ± 0.05 µM | 
6 | Cc1nc2ccccc2c(=O)n1N1C(=O)/C(=C/c2ccc([N+](=O)[O-])cc2)N=C1c1ccccc1 [XIIIb, (Z)-2-methyl-3-(4-(4-nitrobenzylidene)-5-oxo-2-phenyl-4,5-dihydro-1H-imidazol-1-yl) quinazolin-4(3H)-one] |  | 81.2 ± 6.17 µM | 
7 | O=C(N/C(=C/c1ccc(Cl)cc1)c1nc2ccccc2c(=O)o1)c1ccccc1 [VIIa, (E)-N-(2-(4-chlorophenyl)-1-(4-oxo-4H-benzo[d][1,3]oxazin-2-yl)vinyl)benzamide] |  | 72.2 ± 1.5 µM | 
8 | O=C(N/C(=C/c1ccc([N+](=O)[O-])cc1)c1nc2ccccc2c2cc(=O)[nH]n12)c1ccccc1 [IXb, (E)-N-(2-(4-nitrophenyl)-1-(2-oxo-2,3-dihydropyrazolo[1,5-c]quinazolin-5-yl)vinyl) benzamide] |  | 96.2 ± 4.66 µM | 3-4 times

— publication PMC8621847 (Research in Pharmaceutical Sciences, 2021)
